Reference: ChEMBL document CHEMBL1156597, “Structure-activity relationship of kahalalide F synthetic analogues” (J Med Chem, 2008)

Tests used:
A549 = test: Cytotoxicity against human A549 cells after 48 hrs by SRB assay; assay type: functional, cell-based; details: Homo sapiens, A549, 48 h
How it was run: (§1)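 Cells grown in RPMI 1640 with 10% FBS and penicillin/streptomycin at 37 °C and 5% CO₂, trypsinized, then seeded at 5 × 10³/well. After 18 h drug-free attachment, samples in DMSO/EtOH/PBS (0.5:0.5:99) were added for 48 h continuous exposure. Cells were fixed with cold TCA (1 h, 4 °C) and stained with SRB (10 min). Tris-solubilized stain read at 490 nm. Triplicate wells, mean ± SD; GI₅₀ derived.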

SK-MEL-28 [1] = test: Cytotoxicity against human SK-MEL-28 cells after 48 hrs by SRB assay; assay type: functional, cell-based; details: Homo sapiens, SK-MEL-28, 48 h; for CC50: read-out: LC50 (the source's name); how it was run: as §1
HT-29 = test: Cytotoxicity against human HT29 cells after 48 hrs by SRB assay; assay type: functional, cell-based; details: Homo sapiens, HT-29, 48 h; for CC50: read-out: LC50 (the source's name); how it was run: as §1
DU-145 [2] = test: Cytotoxicity against human DU145 cells
LoVo [3] = test: Cytotoxicity against human LoVo cells after 48 hrs by SRB assay; assay type: functional; details: for CC50: read-out: LC50 (the source's name)
[4] = Cytotoxicity against human IGROV-ET cells after 48 hrs by SRB assay; assay type: functional; details: for CC50: read-out: LC50 (the source's name); how it was run: as §1
DU-145 [5] = test: Cytotoxicity against human DU145 cells after 48 hrs by SRB assay; assay type: functional, cell-based; details: Homo sapiens, DU-145, 48 h; for CC50: read-out: LC50 (the source's name); how it was run: as §1
[6] = Cytotoxicity against human IGROV cells after 48 hrs by SRB assay; assay type: functional; details: for CC50: read-out: LC50 (the source's name); how it was run: as §1
LoVo [7] = test: Cytotoxicity against human doxorubicin resistant LoVo cells after 48 hrs by SRB assay; assay type: functional; details: for CC50: read-out: LC50 (the source's name); how it was run: as §1
LNCaP = test: Cytotoxicity against human LNcaP cells after 48 hrs by SRB assay; assay type: functional; details: for CC50: read-out: LC50 (the source's name); how it was run: as §1
PANC-1 = test: Cytotoxicity against human PANC1 cells after 48 hrs by SRB assay; assay type: functional; details: PANC-1, 48 h; for CC50: read-out: LC50 (the source's name); how it was run: as §1
[8] = Cytotoxicity against human HeLa-APL cells after 48 hrs by SRB assay; assay type: functional; how it was run: as §1
HeLa = test: Cytotoxicity against human HeLa cells after 48 hrs by SRB assay; assay type: functional; details: for CC50: read-out: LC50 (the source's name); how it was run: as §1
K562 = test: Cytotoxicity against human K562 cells after 48 hrs by SRB assay; assay type: functional; details: K562, 48 h; for CC50: read-out: LC50 (the source's name); how it was run: as §1
SK-BR-3 = test: Cytotoxicity against human SKBR3 cells after 48 hrs by SRB assay; assay type: functional; details: SK-BR-3, 48 h; for GI50: read-out: GI50; for CC50: read-out: LC50 (the source's name); how it was run: as §1
SK-MEL-28 [9] = test: Cytotoxicity against human SK-MEL-28 cells

Row | Compound | CC50 (LoVo [3]) | GI50 [4] | GI50 ([4]; read-out: GI50) | CC50 [4] | GI50 (DU-145 [5]; read-out: GI50) | CC50 (DU-145 [5]) | GI50 [6] | GI50 ([6]; read-out: GI50) | CC50 [6] | LC50 (A549) | GI50 (SK-MEL-28 [1]; read-out: GI50) | CC50 (SK-MEL-28 [1]) | CC50 (LoVo [7]) | CC50 (LNCaP) | CC50 (PANC-1) | CC50 (HT-29) | GI50 [8] | LC50 (concentration giving 50% net cell kill) [8] | TGI [8] | CC50 (HeLa) | also measured
1 | CC[C@@H](C)[C@@H](NC(=O)[C@H](CCCN)NC(=O)[C@H]1CCCN1C(=O)[C@H](NC(=O)[C@@H](NC(=O)[C@@H](NC(=O)[C@H](NC(=O)CCCC(C)C)C(C)C)[C@@H](C)O)C(C)C)C(C)C)C(=O)N[C@H]1C(=O)N[C@H]([C@H](C)CC)C(=O)N[C@H](C(C)C)C(=O)N[C@@H](Cc2ccccc2)C(=O)N[C@H]([C@@H](C)O)C(=O)N[C@@H](C(C)C)C(=O)O[C@H]1C | – | – | – | – | – | – | – | – | – | – | – | – | – | – | – | – | – | – | – | – | IC50 (A549): 11500 nM; IC50 (SK-MEL-28 [1]): 11700 nM; IC50 (HT-29): 8520 nM; IC50 (DU-145 [2]): 18400 nM
2 | CC[C@@H](C)[C@@H](NC(=O)[C@H](CCCN)NC(=O)[C@H]1CCCN1C(=O)[C@H](NC(=O)[C@@H](NC(=O)[C@@H](NC(=O)[C@H](NC(=O)CCCC(C)C)C(C)C)[C@@H](C)O)C(C)C)C(C)C)C(=O)N[C@H]1C(=O)N[C@H]([C@H](C)CC)C(=O)N[C@H](C(C)C)C(=O)N[C@@H](Cc2ccccc2)C(=O)NC(C)(C)C(=O)N[C@@H](C(C)C)C(=O)O[C@H]1C | 2070 nM | 668 nM | 1080 nM | 423 nM | 1640 nM | 1170 nM | 790 nM | 1790 nM | 368 nM | 1430 nM | 2180 nM | 1740 nM | 456 nM | 1390 nM | 1770 nM | 743 nM | 2790 nM | 1430 nM | 2800 nM | 1090 nM | GI50 (LoVo [3]): 2320 nM; TGI (LoVo [3]): 2310 nM; TGI (DU-145 [5]): 1390 nM; TGI (SK-MEL-28 [1]): 3080 nM; GI50 (LoVo [7]): 1590 nM; TGI (LoVo [7]): 1500 nM; GI50 (HT-29): 2350 nM; TGI (HT-29): 2120 nM; CC50 (K562): 1930 nM; TGI (SK-BR-3): 1980 nM; GI50 (SK-BR-3): 2130 nM; CC50 (SK-BR-3): 777 nM
3 | C/C=C1\NC(=O)[C@H](Cc2ccccc2)NC(=O)[C@@H](C(C)C)NC(=O)[C@@H]([C@H](C)CC)NC(=O)[C@H](NC(=O)[C@H](NC(=O)[C@@H](NC(=O)[C@@H](NC(=O)[C@H](NC(=O)CCCC(C)C)C(C)C)[C@@H](C)O)C(C)C)[C@H](C)CC)[C@H](C)OC(=O)[C@H](C(C)C)NC1=O | – | – | – | – | – | – | – | – | – | – | – | – | – | – | – | – | – | – | – | – | IC50 (DU-145 [5]): 4300 nM; IC50 (A549): 4300 nM; IC50 (SK-MEL-28 [9]): 4300 nM; IC50 (HT-29): 4300 nM
4 | C/C=C1\NC(=O)[C@H](Cc2ccccc2)NC(=O)[C@@H](C(C)C)NC(=O)[C@@H]([C@H](C)CC)NC(=O)[C@H](NC(=O)[C@H](NC(=O)[C@H](CCCN)NC(=O)[C@H]2CCCN2C(=O)[C@H](NC(=O)[C@@H](NC(=O)[C@H](Cc2ccccc2)NC(=O)[C@H](NC(=O)CCCC(C)C)C(C)C)C(C)C)C(C)C)[C@H](C)CC)[C@H](C)OC(=O)[C@H](C(C)C)NC1=O | 210 nM | 197 nM | 245 nM | 518 nM | 191 nM | 321 nM | 103 nM | 175 nM | 478 nM | 1330 nM | 152 nM | 158 nM | 252 nM | 777 nM | 1720 nM | 68.3 nM | 145 nM | 282 nM | 142 nM | 352 nM | GI50 (LoVo [3]): 332 nM; TGI (LoVo [3]): 296 nM; GI50 (DU-145 [5]): 166 nM; TGI (A549): 71.4 nM; GI50 (A549; read-out: GI50): 69.4 nM; GI50 (SK-MEL-28 [1]): 146 nM; GI50 (LoVo [7]): 380 nM; TGI (LoVo [7]): 456 nM; GI50 (LNCaP): 61.7 nM; TGI (LNCaP): 132 nM; GI50 (PANC-1): 142 nM; TGI (PANC-1): 304 nM; GI50 (HeLa): 128 nM; TGI (HeLa): 137 nM; GI50 (K562): 23.2 nM; TGI (K562): 106 nM; CC50 (K562): 1150 nM; TGI (SK-BR-3): 351 nM; GI50 (SK-BR-3): 303 nM; CC50 (SK-BR-3): 352 nM
5 | C/C=C1\NC(=O)[C@H](Cc2ccccc2)NC(=O)[C@@H](C(C)C)NC(=O)[C@@H]([C@H](C)CC)NC(=O)[C@H](NC(=O)[C@H](NC(=O)[C@H](CCCN)NC(=O)[C@H]2CCCN2C(=O)[C@H](NC(=O)[C@@H](NC(=O)[C@@H](NC(=O)[C@H](NC(=O)CCCC(C)C)C(C)C)C(C)C)C(C)C)C(C)C)[C@H](C)CC)[C@H](C)OC(=O)[C@H](C(C)C)NC1=O | 264 nM | 248 nM | 257 nM | 64.8 nM | 175 nM | 127 nM | 118 nM | 183 nM | 55.9 nM | 640 nM | 209 nM | 151 nM | 28 nM | 733 nM | 1420 nM | 322 nM | 324 nM | 730 nM | 467 nM | 116 nM | GI50 (LoVo [3]): 276 nM; TGI (LoVo [3]): 270 nM; GI50 (DU-145 [5]): 149 nM; GI50 (A549): 445 nM; GI50 (A549; read-out: GI50): 258 nM; TGI (SK-MEL-28 [1]): 178 nM; GI50 (LNCaP): 334 nM; TGI (LNCaP): 530 nM; GI50 (PANC-1): 1120 nM; TGI (PANC-1): 1260 nM; GI50 (HT-29): 300 nM; TGI (HT-29): 311 nM; GI50 (HeLa): 134 nM; TGI (HeLa): 124 nM; GI50 (K562): 718 nM; TGI (K562): 899 nM; CC50 (K562): 1100 nM; TGI (SK-BR-3): 153 nM; GI50 (SK-BR-3): 166 nM; CC50 (SK-BR-3): 75.8 nM
6 | C/C=C1\NC(=O)[C@H](Cc2ccccc2)NC(=O)[C@@H](C(C)C)NC(=O)[C@@H]([C@H](C)CC)NC(=O)[C@H](NC(=O)[C@H](NC(=O)[C@H](CCCNC(=O)CCOCCOCCN)NC(=O)[C@H]2CCCN2C(=O)[C@H](NC(=O)[C@@H](NC(=O)[C@@H](NC(=O)[C@H](NC(=O)CCCC(C)C)C(C)C)[C@@H](C)O)C(C)C)C(C)C)[C@H](C)CC)[C@H](C)OC(=O)[C@H](C(C)C)NC1=O | 301 nM | 287 nM | 195 nM | 510 nM | 738 nM | 982 nM | 134 nM | 176 nM | 262 nM | 350 nM | 952 nM | 954 nM | 29.5 nM | 866 nM | 1600 nM | 390 nM | 515 nM | 852 nM | 658 nM | 944 nM | GI50 (DU-145 [5]): 852 nM; GI50 (A549): 595 nM; GI50 (A549; read-out: GI50): 4920 nM; GI50 (SK-MEL-28 [1]): 956 nM; GI50 (PANC-1): 1250 nM; TGI (PANC-1): 1060 nM; GI50 (HeLa): 711 nM; TGI (HeLa): 942 nM; CC50 (K562): 159 nM; TGI (SK-BR-3): 235 nM; GI50 (SK-BR-3): 248 nM; CC50 (SK-BR-3): 111 nM
